# ChEMBL document CHEMBL4689842, “EUbOPEN Chemogenomics Library wave 1” (2021)
# Key:
# Format in all cases: toxicity, cell-based
# [1] = system: U2OS; assay: Multiplex assay against U2OS; conditions: human
# In short: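 Hoechst33342, BioTracker Green Microtubule Cytoskeleton Dye, MitoTracker Red and Annexin V Alexa Fluor 680 were added to live cells at seeding, and imaging on a CQ1 microscope at 37°C and 5% CO2 followed compound addition. Gating by CellPathfinder machine learning separated cells into Hoechst high-intensity objects or normal cells, then normal cells into healthy, pyknosed or fragmented nuclei, then pyknosed cells into mitotic or apoptotic. Per cents of healthy-nucleus cells are reported for the tubulin, mitochondrial-mass and membrane-permeability phenotypes.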
# [2] = system: HEK-293T; assay: Incucyte cell viability with HEK293T; conditions: human, 10 µM, compound concentration 10 uM; note: filed as whole numbers so only -1 and 0 and 1 occur
# [3] = system: Fibroblast; assay: Incucyte cell viability with human fibroblast; conditions: 10 µM, compound concentration 10 uM; note: filed as whole numbers so only -1 and 0 and 1 occur
# [4] = system: U2OS; assay: Incucyte cell viability with U2OS; conditions: human, 10 µM, compound concentration 10 uM; note: filed as whole numbers so only -1 and 0 and 1 occur
# [5] = 12 h, 1 µM, compound concentration 1 uM, replicate 1
# [6] = 12 h, 1 µM, compound concentration 1 uM, replicate 2
# [7] = 12 h, 10 µM, compound concentration 10 uM, replicate 1
# [8] = 12 h, 10 µM, compound concentration 10 uM, replicate 2
# [9] = 24 h, 1 µM, compound concentration 1 uM, replicate 1
# [10] = 24 h, 1 µM, compound concentration 1 uM, replicate 2
# [11] = 24 h, 10 µM, compound concentration 10 uM, replicate 1
# [12] = 24 h, 10 µM, compound concentration 10 uM, replicate 2
# [13] = 48 h, 1 µM, compound concentration 1 uM, replicate 1
# [14] = 48 h, 1 µM, compound concentration 1 uM, replicate 2
# [15] = 48 h, 10 µM, compound concentration 10 uM, replicate 1
# [16] = 48 h, 10 µM, compound concentration 10 uM, replicate 2
# [17] = 6 h, replicate number 1, timepoint 6 hours
# [18] = 12 h, replicate number 1, timepoint 12 hours
# [19] = 18 h, replicate number 1, timepoint 18 hours
# [20] = 24 h, replicate number 1, timepoint 24 hours
smiles,measurement,setting,value
C[C@@H](Oc1cc(-n2cnc3ccc(CN4CCN(C)CC4)cc32)sc1C(N)=O)c1ccccc1C(F)(F)F [GSK-461364],Population Apoptotic (%),[1]; [5],55%
same,Population Fragmented Nuclei (%),[1]; [5],13%
same,Population Healthy Nuclei (%),[1]; [5],70%
same,Population Hoechst High Intensity Objects (%),[1]; [5],7%
same,Population Membrane Permeable-Phenotype (%),[1]; [5],7%
same,Population Mitochondria Different-Phenotype (%),[1]; [5],60%
same,Population Mitotic Cells (%),[1]; [5],45%
same,Population Normal (%),[1]; [5],92%
same,Population Pyknosed Nuclei (%),[1]; [5],15%
same,Population Tubulin-Different-Phenotype (%),[1]; [5],84%
same,Total Cell Count,[1]; [5],153
same,Population Apoptotic (%),[1]; [6],12%
same,Population Fragmented Nuclei (%),[1]; [6],12%
same,Population Healthy Nuclei (%),[1]; [6],71%
same,Population Hoechst High Intensity Objects (%),[1]; [6],4%
same,Population Membrane Permeable-Phenotype (%),[1]; [6],12%
same,Population Mitochondria Different-Phenotype (%),[1]; [6],35%
same,Population Mitotic Cells (%),[1]; [6],87%
same,Population Normal (%),[1]; [6],95%
same,Population Pyknosed Nuclei (%),[1]; [6],16%
same,Population Tubulin-Different-Phenotype (%),[1]; [6],30%
same,Population Apoptotic (%),[1]; [7],58%
same,Population Fragmented Nuclei (%),[1]; [7],14%
same,Population Healthy Nuclei (%),[1]; [7],40%
same,Population Hoechst High Intensity Objects (%),[1]; [7],9%
same,Population Membrane Permeable-Phenotype (%),[1]; [7],81%
same,Population Mitochondria Different-Phenotype (%),[1]; [7],100%
same,Population Mitotic Cells (%),[1]; [7],41%
same,Population Normal (%),[1]; [7],90%
same,Population Pyknosed Nuclei (%),[1]; [7],44%
same,Population Tubulin-Different-Phenotype (%),[1]; [7],100%
same,Total Cell Count,[1]; [7],137
same,Population Apoptotic (%),[1]; [8],40%
same,Population Fragmented Nuclei (%),[1]; [8],13%
same,Population Healthy Nuclei (%),[1]; [8],55%
same,Population Membrane Permeable-Phenotype (%),[1]; [8],71%
same,Population Mitotic Cells (%),[1]; [8],59%
same,Population Pyknosed Nuclei (%),[1]; [8],31%
same,Population Apoptotic (%),[1]; [9],78%
same,Population Fragmented Nuclei (%),[1]; [9],16%
same,Population Healthy Nuclei (%),[1]; [9],65%
same,Population Hoechst High Intensity Objects (%),[1]; [9],6%
same,Population Membrane Permeable-Phenotype (%),[1]; [9],8%
same,Population Mitochondria Different-Phenotype (%),[1]; [9],65%
same,Population Mitotic Cells (%),[1]; [9],21%
same,Population Normal (%),[1]; [9],93%
same,Population Pyknosed Nuclei (%),[1]; [9],17%
same,Population Tubulin-Different-Phenotype (%),[1]; [9],91%
same,Population Apoptotic (%),[1]; [10],50%
same,Population Fragmented Nuclei (%),[1]; [10],14%
same,Population Healthy Nuclei (%),[1]; [10],68%
same,Population Hoechst High Intensity Objects (%),[1]; [10],4%
same,Population Membrane Permeable-Phenotype (%),[1]; [10],18%
same,Population Mitochondria Different-Phenotype (%),[1]; [10],35%
same,Population Mitotic Cells (%),[1]; [10],50%
same,Population Normal (%),[1]; [10],95%
same,Population Tubulin-Different-Phenotype (%),[1]; [10],28%
same,Population Apoptotic (%),[1]; [11],90%
same,Population Fragmented Nuclei (%),[1]; [11],23%
same,Population Healthy Nuclei (%),[1]; [11],21%
same,Population Hoechst High Intensity Objects (%),[1]; [11],8%
same,Population Membrane Permeable-Phenotype (%),[1]; [11],92%
same,Population Mitochondria Different-Phenotype (%),[1]; [11],100%
same,Population Mitotic Cells (%),[1]; [11],9%
same,Population Normal (%),[1]; [11],91%
same,Population Pyknosed Nuclei (%),[1]; [11],54%
same,Population Tubulin-Different-Phenotype (%),[1]; [11],100%
same,Total Cell Count,[1]; [11],138
same,Population Apoptotic (%),[1]; [12],82%
same,Population Fragmented Nuclei (%),[1]; [12],10%
same,Population Healthy Nuclei (%),[1]; [12],47%
same,Population Hoechst High Intensity Objects (%),[1]; [12],6%
same,Population Membrane Permeable-Phenotype (%),[1]; [12],90%
same,Population Mitotic Cells (%),[1]; [12],17%
same,Population Normal (%),[1]; [12],93%
same,Population Pyknosed Nuclei (%),[1]; [12],41%
same,Population Apoptotic (%),[1]; [13],71%
same,Population Fragmented Nuclei (%),[1]; [13],22%
same,Population Healthy Nuclei (%),[1]; [13],51%
same,Population Hoechst High Intensity Objects (%),[1]; [13],10%
same,Population Membrane Permeable-Phenotype (%),[1]; [13],18%
same,Population Mitochondria Different-Phenotype (%),[1]; [13],57%
same,Population Mitotic Cells (%),[1]; [13],28%
same,Population Normal (%),[1]; [13],89%
same,Population Pyknosed Nuclei (%),[1]; [13],25%
same,Population Tubulin-Different-Phenotype (%),[1]; [13],85%
same,Total Cell Count,[1]; [13],246
same,Population Apoptotic (%),[1]; [14],47%
same,Population Fragmented Nuclei (%),[1]; [14],10%
same,Population Healthy Nuclei (%),[1]; [14],68%
same,Population Hoechst High Intensity Objects (%),[1]; [14],5%
same,Population Membrane Permeable-Phenotype (%),[1]; [14],27%
same,Population Mitochondria Different-Phenotype (%),[1]; [14],25%
same,Population Mitotic Cells (%),[1]; [14],52%
same,Population Normal (%),[1]; [14],94%
same,Population Pyknosed Nuclei (%),[1]; [14],20%
same,Population Tubulin-Different-Phenotype (%),[1]; [14],30%
same,Total Cell Count,[1]; [14],128
same,Population Apoptotic (%),[1]; [15],98%
same,Population Fragmented Nuclei (%),[1]; [15],27%
same,Population Healthy Nuclei (%),[1]; [15],14%
same,Population Hoechst High Intensity Objects (%),[1]; [15],11%
same,Population Membrane Permeable-Phenotype (%),[1]; [15],100%
same,Population Mitochondria Different-Phenotype (%),[1]; [15],94%
same,Population Mitotic Cells (%),[1]; [15],1%
same,Population Normal (%),[1]; [15],88%
same,Population Pyknosed Nuclei (%),[1]; [15],58%
same,Population Tubulin-Different-Phenotype (%),[1]; [15],100%
same,Total Cell Count,[1]; [15],138
same,Population Apoptotic (%),[1]; [16],82%
same,Population Fragmented Nuclei (%),[1]; [16],20%
same,Population Healthy Nuclei (%),[1]; [16],43%
same,Population Hoechst High Intensity Objects (%),[1]; [16],8%
same,Population Membrane Permeable-Phenotype (%),[1]; [16],97%
same,Population Mitochondria Different-Phenotype (%),[1]; [16],100%
same,Population Mitotic Cells (%),[1]; [16],17%
same,Population Normal (%),[1]; [16],91%
same,Population Pyknosed Nuclei (%),[1]; [16],36%
same,Total Cell Count,[1]; [16],108
same,Growth Rate,[2]; [17],0
same,Growth Rate,[2]; [18],0
same,Growth Rate,[2]; [19],0
same,Growth Rate,[2]; [20],0
same,Growth Rate,"[3]; 0 h, replicate number 2, timepoint 0 hours",0
same,Growth Rate,[3]; [17],0
same,Growth Rate,"[3]; 6 h, replicate number 2, timepoint 6 hours",1
same,Growth Rate,[3]; [18],0
same,Growth Rate,[3]; [19],0
same,Growth Rate,[3]; [20],0
same,Growth Rate,[4]; [17],1
same,Growth Rate,[4]; [18],0
same,Growth Rate,[4]; [19],0
same,Growth Rate,[4]; [20],0
